Assay results of several laboratories.
Protocols differ between the studies behind these lines.
BCHE: Cholinesterase (BCHE, Equus caballus, UniProt P81908)
SLC6A4: Sodium-dependent serotonin transporter (SLC6A4, Homo sapiens, UniProt P31645)

SMILES	target	read-out	action	technique	notes	IC50 [µM]
C#CCN(C)c1nc(NCCCC2CCN(Cc3ccccc3)CC2)c(C#N)cc1C#N	BCHE	enzyme activity	inhibitor	Ellman		1.19
Clc1ccc2c(C3=CCN(CC[C@@H]4CNc5ccccc54)CC3)c[nH]c2c1	SLC6A4	ligand displacement		radioligand	cell membranes	0.205
C[C@H](N)Cn1ncc2ccc3c(c21)CCCO3	D(1A) dopamine receptor (DRD1, Homo sapiens, UniProt P21728)	ligand displacement		radioligand		138
CC(=O)N1C[C@H](CCN2CC=C(c3c[nH]c4cc(Cl)ccc34)CC2)c2ccccc21	SLC6A4	ligand displacement		radioligand	cell membranes	0.0818
CC=C1[C@H]2C=C(C)C[C@]1(N)c1cc(N)c(=O)[nH]c1C2	BCHE	enzyme activity	inhibitor	Ellman		525
O=P(O)(O)Oc1ccccc1OP(=O)(O)O	Signal transducer and activator of transcription 5A, SH2 (Homo sapiens, UniProt P42229)	ligand displacement		FP		69
CCn1cnc2c(Nc3cccc(Cl)c3)nc(N[C@@H]3CCCC[C@@H]3N)nc21	Ribosomal protein S6 kinase alpha-3, N-terminal kinase domain (RPS6KA3, Homo sapiens, UniProt P51812)	enzyme activity	inhibitor	FP		1
CC=C1[C@H]2C=C(C)C[C@]1(N)c1cc(C#N)c(=O)[nH]c1C2	BCHE	enzyme activity	inhibitor	Ellman		1050
I/C=C/CN1CCN(CCc2ccc3c(c2)CCO3)CC1	Sigma non-opioid intracellular receptor 1 (Sigmar1, Mus musculus, UniProt O55242)	ligand displacement		radioligand	cell membranes	0.00068
CC=C1[C@H]2C=C(C)C[C@]1(N)c1cc(OCCC)c(=O)[nH]c1C2	BCHE	enzyme activity	inhibitor	Ellman		87.3
NC(N)=S	Urease (Canavalia ensiformis, UniProt P07374)	enzyme activity	inhibitor			8.83
CC=C1[C@H]2C=C(C)C[C@]1(N)c1cc(I)c(=O)[nH]c1C2	BCHE	enzyme activity	inhibitor	Ellman		325
O=C(CNC(=S)NN=Cc1ccc([N+](=O)[O-])cc1)c1ccc(Cl)cc1	BCHE	enzyme activity	inhibitor	Ellman		425
